The record followed here is ChEMBL document CHEMBL3758103, “Anti-herpetic and anti-dengue activity of abietane ferruginol analogues synthesized from (+)-dehydroabietylamine” (Eur J Med Chem, 2016).

As a reminder, the IC50 is the midpoint of a concentration-inhibition curve.

Activity calls are given as the source filed them. No cut-off for these calls is given here.

The subject of assay [1] is HeLa. The experiment in a line: Cytotoxicity against human HeLa cells assessed as cell growth inhibition after 48 hrs by MTT assay. The format is functional, cell-based. The essentials:
(§1)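 MTT assay. Vero and HeLa cells plated at 2.0 × 10^4/well and preincubated 24 h; Jurkat and U937 plated at 3.0 × 10^4/well. Compounds were applied 48 h at 37 °C, 5% CO2, with 0.05% DMSO. Absorbance read at 570 nm and IC50 taken by linear regression. Values are the geometric mean of two experiments in quadruplicate.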
(In general: Tetrazolium dyes change colour on reduction, which living cells bring about.)

Assay [2] deals with Jurkat. Briefly: Cytotoxicity against human Jurkat cells assessed as cell growth inhibition after 48 hrs by MTT assay. The format is functional, cell-based. The essentials:
as §1

The nature of assay [3]: Cytotoxicity against human U937 cells assessed as cell growth inhibition after 48 hrs by MTT assay. The format is functional, cell-based. Conditions: U-937, 48 h. In short, it runs like this: as §1
Assay [4] has as its system Vero. Briefly: Cytotoxicity against African green monkey Vero cells assessed as cell growth inhibition after 48 hrs by MTT assay. Conditions: Chlorocebus sabaeus. The format is cell-based. In short, it runs like this: as §1
For assay [5], the system named is Jurkat. Briefly: Selectivity index, ratio of IC50 for African green monkey Vero cells to IC50 for human Jurkat cells. The format is functional. In short, it runs like this:
(§2)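 SI calculated as Vero IC50 divided by HeLa, Jurkat or U937 IC50, all from the 48 h MTT assay.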

The subject of assay [6] is Fusarium oxysporum. Briefly: Antifungal activity against Fusarium oxysporum ATCC 48112 assessed as microbial growth inhibition after 48 hrs by microdilution assay. The format is functional, organism-based. In short, it runs like this: (§3)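 Broth microdilution under CLSI M38-A with modifications, in duplicate, at final compound concentrations of 50–3.125 μg/mL. […] Values are the geometric mean of duplicate tests in three assays. Assay DMSO was 0.05%.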
A general note: In broth dilution the organism is exposed to a series of concentrations in liquid medium.

Assay [7] deals with Aspergillus fumigatus. The experiment in a line: Antifungal activity against Aspergillus fumigatus ATCC 204305 assessed as microbial growth inhibition by microdilution assay. The format is functional, organism-based. In short, it runs like this: as §3
For assay [8], the system named is Aspergillus flavus. Briefly: Antifungal activity against Aspergillus flavus ATCC 204304 assessed as microbial growth inhibition by microdilution assay. The format is functional, organism-based. The essentials: as §3
For assay [9], the system named is Aspergillus terreus. Briefly: Antifungal activity against Aspergillus terreus CDC 317 assessed as microbial growth inhibition by microdilution assay. The format is functional, organism-based. The essentials: as §3
In assay [10] the test system is Candida albicans. The experiment in a line: Antifungal activity against Candida albicans […] assessed as microbial growth inhibition after 24 hrs by microdilution assay. The format is functional, organism-based. The essentials:
(§4)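 Yeast microdilution by the AFST-EUCAST method at an inoculum of 1–5 × 10^5 CFU/mL, final compound concentrations 50–3.125 μg/mL, in duplicate. MIC is the lowest concentration giving 90% growth reduction after 24 h at 35 °C. Untreated inoculum served as negative control. Values are the geometric mean of duplicate tests in three assays.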

For assay [11], the system named is Candida parapsilosis. Briefly: Antifungal activity against Candida parapsilosis ATCC 22019 assessed as microbial growth inhibition after 24 hrs by microdilution assay. The format is functional, organism-based. In short, it runs like this: as §4
Assay [12] deals with Candida tropicalis. The experiment in a line: Antifungal activity against Candida tropicalis ATCC 200956 assessed as microbial growth inhibition after 24 hrs by microdilution assay. The format is functional, organism-based. The essentials: as §4
The subject of assay [13] is HeLa. Briefly: Selectivity index, ratio of IC50 for African green monkey Vero cells to IC50 for human HeLa cells. The format is functional. The essentials:
as §2

With `COc1cccc2c1C(=O)c1c(O)c3c(c(O)c1C2=O)C[C@@](O)(C(=O)CO)C[C@@H]3O[C@H]1C[C@H](N)[C@H](O)[C@H](C)O1` [DOXORUBICIN], the IC50 in assay [1] is 0.834 µM; in assay [2], 0.012 µM; in [3], 0.077 µM; in assay [4], 1.93 µM.
For the compound `CC(C)c1cc2c(cc1O)[C@@]1(C)CCC[C@@](C)(CN)[C@@H]1CC2`, the IC50 in assay [1] was above 80 µM; in assay [2], 49.4 µM; in assay [3] it was above 80 µM; in [4], 39.8 µM. In addition, the “Ratio IC50” value in assay [5] is given as 0.8. Further, the outcome in assay [6], in assay [7], in assay [8], in assay [9], in assay [10] and in [11] was inactive. Besides, the outcome in assay [12] was inactive.
Consider `CC(C)c1cc2c(cc1O)[C@@]1(C)CCC[C@@](C)(CN3C(=O)c4c(Cl)c(Cl)c(Cl)c(Cl)c4C3=O)[C@@H]1CC2`, for which the concentration for half-maximal inhibition (IC50) in assay [1] was 29 µM; in [2], 21.9 µM; in [3], above 40 µM; in assay [4], 267 µM. Also, the results for the “Ratio IC50” value in [13] and in assay [5] were 9.2 and 12.2, respectively. In addition, the outcome in assay [6], in [7], in assay [8], in assay [9], in assay [10] and in assay [11] was inactive. In addition, the outcome in assay [12] was inactive.
For the compound `CC(=O)O[C@H]1C(=O)[C@@]2(C)[C@H]([C@H](OC(=O)c3ccccc3)[C@]3(O)C[C@H](OC(=O)[C@H](O)[C@@H](NC(=O)c4ccccc4)c4ccccc4)C(C)=C1C3(C)C)[C@]1(OC(C)=O)CO[C@@H]1C[C@@H]2O` [PACLITAXEL], the 50% inhibitory concentration (IC50) worked out at 0.099 µM in [1], 0.0005 µM in [2] and 0.65 µM in assay [4].
As for `CC(=O)Oc1cc2c(cc1C(C)C)CC[C@H]1[C@](C)(CN3C(=O)c4ccccc4C3=O)CCC[C@]21C`, the IC50 in assay [1], in assay [2] and in assay [3] was above 50 µM throughout. Besides, the outcome in assay [6], in assay [7], in [8], in assay [9], in assay [10] and in assay [11] was inactive. In addition, the result in assay [12] was inactive.
Consider `CC(=O)Oc1cc2c(cc1C(C)C)CC[C@H]1[C@](C)(CN3C(=O)c4c(Cl)c(Cl)c(Cl)c(Cl)c4C3=O)CCC[C@]21C`, for which the IC50 in assay [1], in [2] and in assay [3] was above 40 µM each time. Also, the outcome in [6], in assay [7], in [8], in assay [9], in assay [10] and in [11] was inactive. Besides, the result in assay [12] was inactive.
Consider `CC(=O)Oc1cc2c(cc1C(C)C)/C(=N\S(=O)(=O)c1ccc(C)cc1)C[C@H]1[C@](C)(CN3C(=O)c4c(Cl)c(Cl)c(Cl)c(Cl)c4C3=O)CCC[C@]21C`, for which the half-maximal inhibitory concentration (IC50) in assay [1], in assay [2] and in assay [3] was above 30 µM throughout. Further, the outcome in assay [6], in assay [7], in [8], in assay [9], in assay [10] and in assay [11] was inactive. In assay [12], the result was inactive.
